Measured values as given in ChEMBL document CHEMBL1177699, “Identification and functional characterization of a stable, centrally active derivative of the neurotensin (8-13) fragment as a potential first-in-class analgesic” (J Med Chem, 2010).
Numbered stars: 1 amine (or outer) side, 2 acyl side, 3 side chain; on linkers, the order of the positions; unused ones are H or OH. Square brackets hold non-standard residues; d marks the D form. Peptide text beside a SMILES is read from it. * marks the point of attachment. Pentanoyl(5-guanidino) = NC(N)=NCCCCC(=O)*; Ava(2S-Me) = C[C@@H](CCCN[*:1])C(=O)[*:2]; X21 = CC/N=C(\NCC)NCCC[C@H](C)C(=O)*; X27 = C[C@@H](CCCN1CCN(C)C1=N)C(=O)*; X9 = C[C@@H](CCCC[N+](C)(C)C)C(=O)*; X28 = C/N=C(\NC)NCCC[C@H](C)C(=O)*; NMe5Ava = CN(CCCCC(=O)[*:2])[*:1]; X17 = C[C@@H](CCCN1CCNC1=N)C(=O)*; X25 = C[C@@H](CCCNC1=NCCN1)C(=O)*; X23 = CCNC(=N)NCCC[C@H](C)C(=O)*; X10 = C[C@@H](CCCCCN(C)C)C(=O)*; X14 = CNC(=N)NCCC[C@H](C)C(=O)*; X8 = C[C@@H](CCCNC(=N)N)C(=O)*; X13 = CC/N=C(\NCC)NCCCCC(=O)*; X4 = C[C@@H](CCCCN(C)C)C(=O)*; Tle = CC(C)(C)[C@H](N)C(=O)O; X5 = CCN1CCN(CCCCC(=O)*)C1=N; X11 = C[C@@H](CCCCCN)C(=O)*; X12 = CNCCCCC[C@H](C)C(=O)*; X22 = C[N+](C)(C)CCCCC(=O)*; X24 = C[C@@H](CCCCN)C(=O)*; X26 = CNCCCC[C@H](C)C(=O)*; X7 = C/N=C(\NC)NCCCCC(=O)*; X31 = CCNC(=N)NCCCCC(=O)*; X2 = O=C(CCCCNC1=NCCN1)*; X20 = CNC(=N)NCCCCC(=O)*; X3 = CNCCC[C@H](C)C(=O)*; X16 = CN(C)CCCCCCC(=O)*; X19 = CN(C)CCCCC(=O)*; Ahp = NCCCCCCC(=O)O; X6 = CNCCCCCCC(=O)*; Ahx = NCCCCCC(=O)O; Ava = NCCCCC(=O)O

Assays:
Rattus norvegicus [1] = assay: Analgesic activity in ip dosed Sprague-Dawley rat assessed as paw withdrawal latency by hot plate assay; type: functional
How it was run: (§1)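 Male Sprague-Dawley rats (240–280 g), 10 mg/kg i.p. (morphine 5 mg/kg, saline controls). Hotplate held at 53.0±0.2°C; latency to hind-paw lift, nibble or shake at serial time points, 30 s cut-off. %MPE from pre- and post-drug latencies; endpoints are maximal %MPE, duration at 100% MPE and area under the response curve. n ≥ 6.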

Rattus norvegicus [2] = assay: Analgesic activity in Sprague-Dawley rat assessed as maximal possible effect paw at 10 mg/kg, ip by hot plate assay; type: functional; details: route intraperitoneal; how it was run: as §1

SMILES	Duration at 100% MPE (Rattus norvegicus [1]) [min]	MPE (Rattus norvegicus [2]) [%]
CC(C)C[C@H](NC(=O)[C@@H](NC(=O)[C@H](Cc1ccc(O)cc1)NC(=O)[C@@H]1CCCN1C(=O)[C@H](CCCNC(=N)N)NC(=O)CCCCNC1=NCCN1)C(C)(C)C)C(=O)O (X2-RPY[Tle]L-OH)	0	76.4
CC(C)C[C@H](NC(=O)[C@@H](NC(=O)[C@H](Cc1ccc(O)cc1)NC(=O)[C@@H]1CCCN1C(=O)[C@H](CCCNC(=N)N)NC(=O)[C@@H](C)CCCCCN)C(C)(C)C)C(=O)O (X11-RPY[Tle]L-OH)	45	100
C/N=C(\NC)NCCCCC(=O)N[C@@H](CCCNC(=N)N)C(=O)N1CCC[C@H]1C(=O)N[C@@H](Cc1ccc(O)cc1)C(=O)N[C@H](C(=O)N[C@@H](CC(C)C)C(=O)O)C(C)(C)C (X7-RPY[Tle]L-OH)	0	92.28
CNC(=N)NCCC[C@H](C)C(=O)N[C@@H](CCCNC(=N)N)C(=O)N1CCC[C@H]1C(=O)N[C@@H](Cc1ccc(O)cc1)C(=O)N[C@H](C(=O)N[C@@H](CC(C)C)C(=O)O)C(C)(C)C (X14-RPY[Tle]L-OH)	75	100
CC(C)C[C@H](NC(=O)[C@@H](NC(=O)[C@H](Cc1ccc(O)cc1)NC(=O)[C@@H]1CCCN1C(=O)[C@H](CCCNC(=N)N)NC(=O)[C@@H](C)CCCN1CCNC1=N)C(C)(C)C)C(=O)O (X17-RPY[Tle]L-OH)	0	55
CC(C)C[C@H](NC(=O)[C@@H](NC(=O)[C@H](Cc1ccc(O)cc1)NC(=O)[C@@H]1CCCN1C(=O)[C@H](CCCNC(=N)N)NC(=O)[C@@H](C)CCCNC1=NCCN1)C(C)(C)C)C(=O)O (X25-RPY[Tle]L-OH)	0	79.31
CNCCCCCCC(=O)N[C@@H](CCCNC(=N)N)C(=O)N1CCC[C@H]1C(=O)N[C@@H](Cc1ccc(O)cc1)C(=O)N[C@H](C(=O)N[C@@H](CC(C)C)C(=O)O)C(C)(C)C (X6-RPY[Tle]L-OH)	0	59.32
CC(C)C[C@H](NC(=O)[C@@H](NC(=O)[C@H](Cc1ccc(O)cc1)NC(=O)[C@@H]1CCCN1C(=O)[C@H](CCCNC(=N)N)NC(=O)CCCCN(C)C)C(C)(C)C)C(=O)O (X19-RPY[Tle]L-OH)	90	100
CC(C)C[C@H](NC(=O)[C@@H](NC(=O)[C@H](Cc1ccc(O)cc1)NC(=O)[C@@H]1CCCN1C(=O)[C@H](CCCNC(=N)N)NC(=O)CCCCCCN)C(C)(C)C)C(=O)O (H-[Ahp]RPY[Tle]L-OH)	60	100
CC(C)C[C@H](NC(=O)[C@@H](NC(=O)[C@H](Cc1ccc(O)cc1)NC(=O)[C@@H]1CCCN1C(=O)[C@H](CCCNC(=N)N)NC(=O)CCCCCCN(C)C)C(C)(C)C)C(=O)O (X16-RPY[Tle]L-OH)	0	29
CC(C)C[C@H](NC(=O)[C@@H](NC(=O)[C@H](Cc1ccc(O)cc1)NC(=O)[C@@H]1CCCN1C(=O)[C@H](CCCNC(=N)N)NC(=O)[C@@H](C)CCCCN)C(C)(C)C)C(=O)O (X24-RPY[Tle]L-OH)	0	86
CCNC(=N)NCCCCC(=O)N[C@@H](CCCNC(=N)N)C(=O)N1CCC[C@H]1C(=O)N[C@@H](Cc1ccc(O)cc1)C(=O)N[C@H](C(=O)N[C@@H](CC(C)C)C(=O)O)C(C)(C)C (X31-RPY[Tle]L-OH)	0	37.36
CNCCCC[C@H](C)C(=O)N[C@@H](CCCNC(=N)N)C(=O)N1CCC[C@H]1C(=O)N[C@@H](Cc1ccc(O)cc1)C(=O)N[C@H](C(=O)N[C@@H](CC(C)C)C(=O)O)C(C)(C)C (X26-RPY[Tle]L-OH)	0	55.8
CC(C)C[C@H](NC(=O)[C@@H](NC(=O)[C@H](Cc1ccc(O)cc1)NC(=O)[C@@H]1CCCN1C(=O)[C@H](CCCNC(=N)N)NC(=O)[C@@H](C)CCCCN(C)C)C(C)(C)C)C(=O)O (X4-RPY[Tle]L-OH)	0	84.9
CC(C)C[C@H](NC(=O)[C@@H](NC(=O)[C@H](Cc1ccc(O)cc1)NC(=O)[C@@H]1CCCN1C(=O)[C@H](CCCNC(=N)N)NC(=O)CCCCNC(=N)N)C(C)(C)C)C(=O)O ({Pentanoyl(5-guanidino)}-RPY[Tle]L-OH)	0	50.86
CC(C)C[C@H](NC(=O)[C@@H](NC(=O)[C@H](Cc1ccc(O)cc1)NC(=O)[C@@H]1CCCN1C(=O)[C@H](CCCNC(=N)N)NC(=O)[C@@H](C)CCCNC(=N)N)C(C)(C)C)C(=O)O (X8-RPY[Tle]L-OH)	0	48.52

SMILES	Duration at 100% MPE (Rattus norvegicus [1]) [min]	MPE (Rattus norvegicus [2]) [%]
CC(C)C[C@H](NC(=O)[C@@H](NC(=O)[C@H](Cc1ccc(O)cc1)NC(=O)[C@@H]1CCCN1C(=O)[C@H](CCCNC(=N)N)NC(=O)[C@@H](C)CCCC[N+](C)(C)C)C(C)(C)C)C(=O)O.[Cl-] (X9-RPY[Tle]L-OH)	15	67.2
CC(C)C[C@H](NC(=O)[C@@H](NC(=O)[C@H](Cc1ccc(O)cc1)NC(=O)[C@@H]1CCCN1C(=O)[C@H](CCCNC(=N)N)NC(=O)[C@@H](C)CCCN)C(C)(C)C)C(=O)O ({Ava(2S-Me)}-RPY[Tle]L-OH)	0	89.4
CC(C)C[C@H](NC(=O)[C@@H](NC(=O)[C@H](Cc1ccc(O)cc1)NC(=O)[C@@H]1CCCN1C(=O)[C@H](CCCNC(=N)N)NC(=O)CCCC[N+](C)(C)C)C(C)(C)C)C(=O)O.[Cl-] (X22-RPY[Tle]L-OH)	60	100
CNC(=N)NCCCCC(=O)N[C@@H](CCCNC(=N)N)C(=O)N1CCC[C@H]1C(=O)N[C@@H](Cc1ccc(O)cc1)C(=O)N[C@H](C(=O)N[C@@H](CC(C)C)C(=O)O)C(C)(C)C (X20-RPY[Tle]L-OH)	75	100
CC(C)C[C@H](NC(=O)[C@@H](NC(=O)[C@H](Cc1ccc(O)cc1)NC(=O)[C@@H]1CCCN1C(=O)[C@H](CCCNC(=N)N)NC(=O)CCCCN)C(C)(C)C)C(=O)O (H-[Ava]RPY[Tle]L-OH)	0	51.69
CCNC(=N)NCCC[C@H](C)C(=O)N[C@@H](CCCNC(=N)N)C(=O)N1CCC[C@H]1C(=O)N[C@@H](Cc1ccc(O)cc1)C(=O)N[C@H](C(=O)N[C@@H](CC(C)C)C(=O)O)C(C)(C)C (X23-RPY[Tle]L-OH)	0	74.48
CC(C)C[C@H](NC(=O)[C@@H](NC(=O)[C@H](Cc1ccc(O)cc1)NC(=O)[C@@H]1CCCN1C(=O)[C@H](CCCNC(=N)N)NC(=O)[C@@H](C)CCCCCN(C)C)C(C)(C)C)C(=O)O (X10-RPY[Tle]L-OH)	0	60.94
CNCCCCC(=O)N[C@@H](CCCNC(=N)N)C(=O)N1CCC[C@H]1C(=O)N[C@@H](Cc1ccc(O)cc1)C(=O)N[C@H](C(=O)N[C@@H](CC(C)C)C(=O)O)C(C)(C)C (NMe5Ava-RPY[Tle]L-OH)	120	100
CC/N=C(\NCC)NCCCCC(=O)N[C@@H](CCCNC(=N)N)C(=O)N1CCC[C@H]1C(=O)N[C@@H](Cc1ccc(O)cc1)C(=O)N[C@H](C(=O)N[C@@H](CC(C)C)C(=O)O)C(C)(C)C (X13-RPY[Tle]L-OH)	15	95.68
C/N=C(\NC)NCCC[C@H](C)C(=O)N[C@@H](CCCNC(=N)N)C(=O)N1CCC[C@H]1C(=O)N[C@@H](Cc1ccc(O)cc1)C(=O)N[C@H](C(=O)N[C@@H](CC(C)C)C(=O)O)C(C)(C)C (X28-RPY[Tle]L-OH)	0	63.3
CCN1CCN(CCCCC(=O)N[C@@H](CCCNC(=N)N)C(=O)N2CCC[C@H]2C(=O)N[C@@H](Cc2ccc(O)cc2)C(=O)N[C@H](C(=O)N[C@@H](CC(C)C)C(=O)O)C(C)(C)C)C1=N (X5-RPY[Tle]L-OH)	0	80.48
CC/N=C(\NCC)NCCC[C@H](C)C(=O)N[C@@H](CCCNC(=N)N)C(=O)N1CCC[C@H]1C(=O)N[C@@H](Cc1ccc(O)cc1)C(=O)N[C@H](C(=O)N[C@@H](CC(C)C)C(=O)O)C(C)(C)C (X21-RPY[Tle]L-OH)	0	10
CNCCC[C@H](C)C(=O)N[C@@H](CCCNC(=N)N)C(=O)N1CCC[C@H]1C(=O)N[C@@H](Cc1ccc(O)cc1)C(=O)N[C@H](C(=O)N[C@@H](CC(C)C)C(=O)O)C(C)(C)C (X3-RPY[Tle]L-OH)	0	82.4
CC(C)C[C@H](NC(=O)[C@@H](NC(=O)[C@H](Cc1ccc(O)cc1)NC(=O)[C@@H]1CCCN1C(=O)[C@H](CCCNC(=N)N)NC(=O)CCCCCN)C(C)(C)C)C(=O)O (H-[Ahx]RPY[Tle]L-OH)	0	48
CNCCCCC[C@H](C)C(=O)N[C@@H](CCCNC(=N)N)C(=O)N1CCC[C@H]1C(=O)N[C@@H](Cc1ccc(O)cc1)C(=O)N[C@H](C(=O)N[C@@H](CC(C)C)C(=O)O)C(C)(C)C (X12-RPY[Tle]L-OH)	75	100
CC(C)C[C@H](NC(=O)[C@@H](NC(=O)[C@H](Cc1ccc(O)cc1)NC(=O)[C@@H]1CCCN1C(=O)[C@H](CCCNC(=N)N)NC(=O)[C@@H](C)CCCN1CCN(C)C1=N)C(C)(C)C)C(=O)O (X27-RPY[Tle]L-OH)	0	76.07
